These results are taken from ChEMBL document CHEMBL4609993, “The architecture of hydrogen and sulfur σ-hole interactions explain differences in the inhibitory potency of C-β-d-glucopyranosyl thiazoles, imidazoles and an N-β-d glucopyranosyl tetrazole for human liver glycogen phosphorylase and offer new insights to structure-based design” (Bioorg Med Chem, 2020).

Data set [1] in a line: Inhibition of rabbit muscle GPa using Glc-1-P as substrate incubated for 15 mins. On the set-up: species or system Oryctolagus cuniculus.
Data set [2] has as its target T1, Glycogen phosphorylase, liver form (Homo sapiens, UniProt P06737).
T1 sequence (P06737 whole entry): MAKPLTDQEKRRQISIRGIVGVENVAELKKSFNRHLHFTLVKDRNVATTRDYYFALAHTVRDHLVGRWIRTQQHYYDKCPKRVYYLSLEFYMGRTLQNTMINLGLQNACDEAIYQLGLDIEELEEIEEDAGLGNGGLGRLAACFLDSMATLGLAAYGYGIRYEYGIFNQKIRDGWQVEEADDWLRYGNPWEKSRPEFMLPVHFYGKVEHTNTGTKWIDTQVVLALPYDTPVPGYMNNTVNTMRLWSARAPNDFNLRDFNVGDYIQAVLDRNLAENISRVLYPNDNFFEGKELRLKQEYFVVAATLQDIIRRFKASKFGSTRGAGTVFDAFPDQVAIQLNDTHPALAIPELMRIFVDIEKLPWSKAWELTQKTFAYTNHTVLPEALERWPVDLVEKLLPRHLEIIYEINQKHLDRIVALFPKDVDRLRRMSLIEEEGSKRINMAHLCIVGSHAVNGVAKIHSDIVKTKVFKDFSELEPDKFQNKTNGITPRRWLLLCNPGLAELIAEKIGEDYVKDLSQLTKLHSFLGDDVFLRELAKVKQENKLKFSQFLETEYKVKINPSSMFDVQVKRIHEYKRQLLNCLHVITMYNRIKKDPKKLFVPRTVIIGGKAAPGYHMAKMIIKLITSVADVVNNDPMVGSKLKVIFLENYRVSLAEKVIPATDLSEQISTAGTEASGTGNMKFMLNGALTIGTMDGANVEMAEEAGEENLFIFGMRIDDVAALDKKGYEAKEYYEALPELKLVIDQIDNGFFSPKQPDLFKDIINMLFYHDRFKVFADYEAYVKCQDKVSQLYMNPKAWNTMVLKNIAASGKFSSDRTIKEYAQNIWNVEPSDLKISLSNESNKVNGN
The data set is described as follows: Inhibition of human liver GPa using Glc-1-P as substrate incubated for 15 mins.

Data set [3] deals with T2, Glycogen phosphorylase, liver form (Homo sapiens) (UniProt P06737).
T2 sequence (whole entry): T1 sequence (P06737 whole entry)
The data set is described as follows: Inhibition of GP in human HepG2 cells assessed as reduction in GP activity at 500 uM incubated for 3 hrs by Bradford reagent based assay relative to control. Format: cell-based. In short, it runs like this: (§1)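 HepG2 cells were seeded at 1.0×10^6 per 60 mm dish and attached for 16–18 h. Glycogen was loaded for 16–18 h with 10 nM dexamethasone, 25 mM glucose and 100 nM insulin. Cells were then exposed to inhibitor or vehicle for 3 h in 5 mM glucose plus 100 nM glucagon. Lysates were sonicated in Tris pH 7.5/Triton/PMSF and cleared at 12,000 g. GP activity (nmol/min/mg, Bradford protein) came from a linear fit of 5 time points.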

Data set [4] has as its target T2, Glycogen phosphorylase, liver form (Homo sapiens). Put plainly: Inhibition of GP in human HepG2 cells assessed as reduction in GP activity at 335 uM incubated for 3 hrs by Bradford reagent based assay relative to control. Format: cell-based. In short, it runs like this: as §1
A short description of data set [5]: Inhibition of rabbit muscle GPb using alpha-D-glucose-1-phosphate as substrate by Lineweaver-Burk plot analysis. Also on record: species or system Oryctolagus cuniculus.
The subject of data set [6] is HepG2. Put plainly: Cytotoxicity against human HepG2 cells assessed as reduction in cell viability at >200 uM incubated for 24 hrs by MTT assay. It counts as cell-based. The settings on record: hepg2, 24 h.
The target in data set [7] is T2, Glycogen phosphorylase, liver form (Homo sapiens). Put plainly: Inhibition of GP in human HepG2 cells assessed as reduction in GP activity at 100 uM incubated for 3 hrs by Bradford reagent based assay relative to control. It counts as cell-based. The method, boiled down: as §1
For data set [8], the system named is HepG2. Put plainly: Cytotoxicity against human HepG2 cells assessed as reduction in cell viability at 100 uM measured after 3 and 24 hrs by MTT assay. Format: cell-based. Particulars: hepg2, 24 h.
A short description of data set [9]: Cytotoxicity against human HepG2 cells assessed as reduction in cell viability at 200 and 300 uM incubated for 3 hrs by MTT assay. The settings on record: read-out: INH. Format: cell-based. (Tetrazolium dyes change colour on reduction, which living cells bring about.)
Data set [10] in a line: Inhibition of rabbit muscle GPb using Glc-1-P as substrate incubated for 15 mins. Also on record: species or system Oryctolagus cuniculus. In short, it runs like this: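 Recombinant or rabbit muscle GP assayed by an earlier method. Initial velocities were taken from pseudo-first-order rate constants via the first-order rate equation. Ki came from non-linear regression with explicit weighting of apparent Km against inhibitor concentration, using 4–5 inhibitor levels per compound spanning 1–300 μM.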

The structures appear in SMILES notation.

In data set [1], `OC[C@H]1O[C@@H](c2nc(-c3ccccc3)n[nH]2)[C@H](O)[C@@H](O)[C@@H]1O` displayed an inhibition constant Ki of 1.74 µM.
Regarding `OC[C@H]1O[C@@H](c2nc(-c3ccc4ccccc4c3)cs2)[C@H](O)[C@@H](O)[C@@H]1O`, the figures for the Ki in data set [2] and in data set [1] were 78 µM and 69.1 µM, respectively.
With `OC[C@H]1O[C@@H](c2c[nH]c(-c3ccccc3)n2)[C@H](O)[C@@H](O)[C@@H]1O`, the inhibitory constant (Ki) was found to be 25.9 µM in data set [2], 68.6 µM in data set [5] and 17.7 µM in [1]. Moreover, the inhibition in data set [3] was found to be 60%; in data set [4] it was 50%. In addition, in the data set with HepG2 [6], the Activity entry is on record as “Toxic”.
`OC[C@H]1O[C@@H](c2csc(-c3ccccc3)n2)[C@H](O)[C@@H](O)[C@@H]1O`: the Ki stood at 172 µM in data set [2], 326 µM in data set [5] and 75.6 µM in [1].
As for `OC[C@H]1O[C@@H](c2c[nH]c(-c3ccc4ccccc4c3)n2)[C@H](O)[C@@H](O)[C@@H]1O`, the inhibition in data set [7] stood at 60%. Further, the Ki in data set [2] turned out to be 3.2 µM; in data set [5], 4.58 µM; in data set [1], 1.6 µM. In the data set on HepG2 [8], the Activity result was “Non-Toxic”.
As to `OC[C@H]1O[C@@H](c2csc(-c3ccc4ccccc4c3)n2)[C@H](O)[C@@H](O)[C@@H]1O`, the Ki was 43.6 µM in data set [2], 26.2 µM in data set [5] and 28 µM in data set [1]. For the same compound, the inhibition in data set [3] was < 25%. In addition, the cytotoxicity at 3 h in data set [9] is < 10%. The Activity entry in the data set on HepG2 [6] is “Toxic”.
For the compound `OC[C@H]1O[C@@H](c2nc(-c3ccccc3)cs2)[C@H](O)[C@@H](O)[C@@H]1O`, the Ki in [2] was found to be 180 µM; in data set [1], 157 µM.
For `OC[C@H]1O[C@@H](n2nnc(-c3ccccc3)n2)[C@H](O)[C@@H](O)[C@@H]1O`, the Ki in data set [2] worked out at 134 µM; in data set [10] it was 162 µM; in [1], 146 µM.

The term Ki denotes the dissociation constant of the complex between target and ligand, obtained from inhibition or displacement. High values mean weaker binding, low ones tighter binding. The term inhibition denotes the share of the control response that was lost under treatment.
